Kir21 inh: inhibitors of mouse Kir2.1 inward-rectifier potassium channel | P35561 | HEK293-Kir2.1, FluxOR thallium flux fluorescence; hits give low values | B-score at 10 µM | 310,000 tested, 0.85% active | AID 1672;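 active = fluorescence ratio B-score at or below minus 3 SD of library scores, with starting-brightness B-score within 2 SD, cut at about -4.2 in these data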;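 note: channel flux triggered by added potassium and thallium sulfate stimulus; B-score of peak minus minimum fluorescence over baseline after thallium stimulus; more negative B-score means stronger Kir2.1 block with less thallium influx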
hERG protect: compounds protecting human hERG from proarrhythmic drug block. Q12809. CHO-hERG, FluxOR thallium flux, dofetilide IC70 present. activation (rescue from dofetilide block), less the hit threshold, % at 10 µM. 310,000 tested, 0.51% active. AID 1511;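 active = activation above the mean of controls blocked by dofetilide plus 5 SD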;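 note: thallium influx through hERG after potassium depolarization seen as dye fluorescence rise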
KCNQ1 act: potentiates or activates the human KCNQ1 potassium channel | P51787 | 310,000 tested, 0.35% active | B-score at 10 µM | AID 2648 | CHO-K1 KCNQ1, thallium flux FluxOR fluorescence; hits give high values;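 active = fluorescence ratio B-score, a plate-corrected score, at least three library SD, with initial intensity B-score within 5 SD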
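Assay system: CHO-K1 cells stably expressing KCNQ1. Medium: assay buffer for compound exposure, DMSO matched across wells. Timing: 37 °C overnight plating, 90-min dark dye load, 20-min compound pretreatment. Signal: kinetic FluxOR fluorescence, 10 s baseline plus 110 s post-stimulus.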
KCNQ1 block: blocks the human KCNQ1 potassium channel | P51787 | CHO-K1 KCNQ1, FluxOR thallium flux fluorescence; hits give high values | B-score at 10 µM | 310,000 tested, 1.3% active | AID 2642;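 active = compounds whose thallium flux B-score, printed positive for inhibition, exceeds three library SD while starting fluorescence stays within three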;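 note: channel opened by potassium depolarization with thallium stimulus after 20 min compound exposure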
KCNK9 inh: human KCNK9 channel inhibition | AID 488922 | B-score at 10 µM | HEK293 KCNK9, FluxOR thallium flux fluorescence; hits give low values | 310,000 tested, 1.2% active;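 active = ratio B-score over 3 SD below the library mean, with starting fluorescence within 5 SD of its mean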;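 note: negative B-score means less thallium flux so channel inhibition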
Target sequence (Q9NPC2 whole entry, looked up): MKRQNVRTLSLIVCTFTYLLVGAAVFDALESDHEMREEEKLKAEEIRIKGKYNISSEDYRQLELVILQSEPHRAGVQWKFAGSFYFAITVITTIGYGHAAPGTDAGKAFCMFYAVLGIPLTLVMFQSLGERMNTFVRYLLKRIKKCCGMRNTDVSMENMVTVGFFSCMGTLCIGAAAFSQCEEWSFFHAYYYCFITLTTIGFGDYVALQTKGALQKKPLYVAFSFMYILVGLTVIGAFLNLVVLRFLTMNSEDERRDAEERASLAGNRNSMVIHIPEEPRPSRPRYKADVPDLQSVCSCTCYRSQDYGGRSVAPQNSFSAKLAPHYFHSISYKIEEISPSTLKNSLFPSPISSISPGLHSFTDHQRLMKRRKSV
KCNK3 inh: human KCNK3 channel inhibition, primary screen. CHO-KCNK3 thallium flux, FluxOR fluorescence; hits give low values. AID 602410. O14649. B-score at 10 µM. 340,000 tested, 0.84% active;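 active = B-score under library mean minus 4 SD, starting fluorescence ratio at most library mean plus 5 SD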;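 note: more negative B-score means stronger inhibition of thallium flux through KCNK3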
Target sequence (O14649 whole entry, looked up): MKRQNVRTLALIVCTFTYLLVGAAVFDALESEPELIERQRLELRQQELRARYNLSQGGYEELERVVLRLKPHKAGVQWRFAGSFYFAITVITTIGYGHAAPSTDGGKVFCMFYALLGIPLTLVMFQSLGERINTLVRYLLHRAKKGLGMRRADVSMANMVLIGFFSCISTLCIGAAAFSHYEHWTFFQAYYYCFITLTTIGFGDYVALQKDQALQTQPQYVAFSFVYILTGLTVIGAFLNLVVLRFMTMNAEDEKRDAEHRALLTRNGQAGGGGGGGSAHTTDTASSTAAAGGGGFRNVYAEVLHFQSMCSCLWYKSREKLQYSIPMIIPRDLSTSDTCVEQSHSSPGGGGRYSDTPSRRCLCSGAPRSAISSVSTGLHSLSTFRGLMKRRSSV
KCNK9 inh conf: confirmation of human KCNK9 potassium channel inhibitors. shares compounds with KCNK9 inh. HEK293 KCNK9 cells, FluxOR thallium flux fluorescence. inhibition, % at 10 µM. 4,900 tested, 43% active. AID 492992;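 active = thallium signal inhibited by more than 5 SD of the compound-free buffer control wells, on both duplicate plates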
Kir21 sel: mouse Kir2.1 off-target activity of KCNK9 modulators. shares compounds with KCNK9 inh. Kir2.1 cells, FluxOR thallium flux fluorescence. inhibition, % at 10 µM. 4,900 tested, 4% active. AID 492993;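 active = thallium signal drop more than 5 SD beyond the mean of the no-compound control wells, seen in both duplicate plates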;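 note: signal is fluorescence rise after thallium addition divided by baseline fluorescence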
HEK293 Tl ctr: second counter-screen for KCNK9 modulators: effect in non-induced cells; 4,900 tested, 40% active; AID 492997; inhibition, % at 10 µM; non-induced KCNK9-HEK293, FluxOR thallium flux; shares compounds with KCNK9 inh;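 active = thallium signal drop beyond 5 SD of the untreated control mean, on both duplicate plates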
Of the large screens only hits and unclear results are named; the others gave an inactive call (follow-up assays come after a bar, where shown). Most compounds without a hit are left out; they make up all but 3.7% or so of the library.

Cc1ccc(NC(=O)CC(N)=S)cc1	none
N/C(=N\c1nc(CSc2ccc(Cl)cc2)cc(=O)[nH]1)Nc1cccc2ccccc12	none | KCNK9 inh conf inactive | Kir21 sel inactive | HEK293 Tl ctr inactive
O=C(O)C1(Nc2ccc(Br)cc2)CCCC1	none (no result: Kir21 inh, hERG protect, KCNQ1 act, KCNQ1 block, KCNK9 inh)
COc1ccccc1-c1nc(C#N)c(N2CCN(c3ccccc3)CC2)o1	KCNK9 inh -12 | KCNK9 inh conf 44% | Kir21 sel inactive | HEK293 Tl ctr inactive
CN(C)S(=O)(=O)n1cnc([C@@H]2[C@H]3C(=O)OC[C@@H]3C[C@@]23N=CN(Cc2ccccc2)C3=O)c1	none (no result: Kir21 inh, hERG protect, KCNQ1 act, KCNQ1 block, KCNK9 inh)
Cc1ccc(NC(=O)CSc2n[nH]c(C)c2[N+](=O)[O-])cc1	none
Cc1ccc(OCc2cc(C(=O)N3CCC(c4ccccc4Cl)C3)no2)cc1C (stereo not drawn)	none | KCNK9 inh conf inactive | Kir21 sel inactive | HEK293 Tl ctr inactive
O=C(COc1c(F)c(F)c(C(F)(F)F)c(F)c1F)Nc1ccc(N2CCOCC2)c(Cl)c1	none
O=C(O)C1(c2ccccc2)CCN(S(=O)(=O)c2ccccc2)CC1	none
CCCCn1c(N)c(N(CC(C)C)C(=O)c2cccc(OCc3ccccc3)c2)c(=O)[nH]c1=O	none
COc1cccc2cc(C(=O)NNC(=O)c3ccc(Br)cc3)c(=O)oc12	none
Cc1cccc(NC(=O)CSc2cc(C)c(C#N)c3nc4ccccc4n23)c1	none | KCNK9 inh conf inactive | Kir21 sel inactive | HEK293 Tl ctr inactive
COc1ccc(C(=O)C2CCCN(C(=O)c3cccc(Cl)c3F)C2)cc1OC (stereo not drawn)	none | KCNK9 inh conf inactive | Kir21 sel inactive | HEK293 Tl ctr inactive
O=C(Nc1ccccc1Cl)c1cccc(COc2cc(Cl)ccc2Cl)c1	KCNK9 inh -10.9 | KCNK9 inh conf 30.0% | Kir21 sel inactive | HEK293 Tl ctr inactive
Cc1cc(Cl)ccc1C(=O)C1CCCN(C(=O)c2n[nH]c3c2CCCC3)C1 (stereo not drawn)	none | KCNK9 inh conf inactive | Kir21 sel inactive | HEK293 Tl ctr inactive
Cc1ccc(C(=O)OCC(=O)c2c[nH]c3ccccc23)cc1	none
COC(=O)[C@]1(CC(C)C)N[C@H](c2ccc(-c3ccc(F)cc3)cc2)[C@@H]2C(=O)N(C)C(=O)[C@@H]21	none
CC(=O)OCCCN(C)CC/C=C1/c2ccccc2CSc2ccccc21	none | KCNK9 inh conf inactive | Kir21 sel inactive | HEK293 Tl ctr inactive
Oc1cccc(C(Nc2nccs2)c2ccc3cccnc3c2O)c1 (stereo not drawn)	none | KCNK9 inh conf inactive | Kir21 sel inactive | HEK293 Tl ctr inactive
O=C(CCS(=O)(=O)Cc1ccccc1)N1CCc2ccccc2C1	none | KCNK9 inh conf inactive | Kir21 sel inactive | HEK293 Tl ctr inactive
CCN(CC)c1ccc(/C=C/C(=O)C2C(=O)C=C(C)OC2=O)cc1 (stereo not drawn)	KCNK9 inh -9.53 | KCNK9 inh conf 86.5% | Kir21 sel 101.0% | HEK293 Tl ctr 85.0%
CCN1C[C@@H]2[C@@H]3C(=O)N(C)C(=O)[C@@H]3[C@](Cc3ccccc3)(C1=O)N2C(=O)c1ccccc1	none (no result: Kir21 inh, hERG protect, KCNQ1 act, KCNQ1 block, KCNK9 inh)
COc1ccc(-c2csc(Nc3ncccc3C)n2)cc1	none | KCNK9 inh conf inactive | Kir21 sel inactive | HEK293 Tl ctr inactive
CCCCCCc1cc2cc(C(=O)Nc3ccccc3OC)c(=O)oc2cc1O	none
CCc1nnc(NS(=O)(=O)c2ccc(NCc3cc(Cl)ccc3O)cc2)s1	none | KCNK9 inh conf inactive | Kir21 sel inactive | HEK293 Tl ctr inactive
CC[n+]1c(/C=C/N(C)c2ccccc2)oc2ccc(F)cc21	none
CCCSc1nc(=S)n(Cc2ccccc2)c(C)c1C(C)=O	KCNK9 inh -13.2 | KCNK9 inh conf 66.5% | Kir21 sel inactive | HEK293 Tl ctr inactive
O=c1c(Cc2ccc(F)cc2)c(O)ccn1Cc1cccc(Cl)c1	none
CCc1ccccc1NC(=O)/C(C#N)=C\c1ccc(Sc2ccccc2)o1	KCNK9 inh -10.9, KCNK3 inh -9.41 | KCNK9 inh conf 40.0% | Kir21 sel inactive | HEK293 Tl ctr 49.0%
Cc1ccc(C(=O)NCc2ccc(F)cc2)cc1NC1=NC2CS(=O)(=O)CC2S1 (stereo not drawn)	none
COc1ccc(/C=N/NC(=S)SC)cc1OC	none
COc1ccc(OCc2cc(C(=O)N3CCN(C4CCCC4)CC3)no2)c(Cl)c1	none | KCNK9 inh conf inactive | Kir21 sel inactive | HEK293 Tl ctr inactive
CC12COC3(C(=O)Nc4ccc5ccccc5c4)CC1CCC32C (stereo not drawn)	none | KCNK9 inh conf inactive | Kir21 sel inactive | HEK293 Tl ctr inactive
COc1ccc(CN(C)C(=O)c2ccc(Oc3ccccc3)cc2)cc1F	none
COc1ccc(CN=Cc2c(C(F)(F)F)[nH][nH]c2=O)cc1	KCNK9 inh -11.4 | KCNK9 inh conf 27.0% | Kir21 sel inactive | HEK293 Tl ctr inactive
COc1ccc(-c2csc(Nc3ncccc3C)n2)cc1OC	none
COC(=O)c1nn(-c2ccccc2)c(Cl)c1/C=N/OCc1ccc(Cl)cc1Cl	none | KCNK9 inh conf inactive | Kir21 sel inactive | HEK293 Tl ctr inactive
C=C1CCC2C(C)(C)[C@H](O)CC[C@@]2(C)[C@@H]1COc1cc(=O)oc2ccccc12 (stereo partly drawn)	KCNK9 inh -13 | KCNK9 inh conf 60% | Kir21 sel inactive | HEK293 Tl ctr 26%
Cc1cc(O)c(/C=N/OCc2ccc(Cl)cc2Cl)c(=O)o1	none
Cc1oc(-c2ccccc2Cl)nc1Cn1cccc1C1=NC(c2ccccc2)CO1 (stereo not drawn)	KCNQ1 block 6, KCNK9 inh -13 | KCNK9 inh conf 54% | Kir21 sel inactive | HEK293 Tl ctr 52%
Cc1cc(C)c(C(=O)COC(=O)C2CCN(c3ccc(C(F)(F)F)cn3)CC2)c(C)c1	none (no result: Kir21 inh, hERG protect, KCNQ1 act, KCNQ1 block, KCNK9 inh)
O=C(N/N=C/c1cc(Cl)cc([N+](=O)[O-])c1O)c1cc(-c2ccccn2)nc2ccccc12	none | KCNK9 inh conf inactive | Kir21 sel inactive | HEK293 Tl ctr 28.0%
Cc1cn(CC(=O)NCCCn2ccnc2)c(=O)[nH]c1=O	none (no result: Kir21 inh, hERG protect, KCNQ1 act, KCNQ1 block, KCNK9 inh)
CC(C)C[C@@H](CN1C(=O)C(=O)NC[C@@H]1CC(C)C)NC(=O)Cc1ccccc1	none (no result: Kir21 inh, hERG protect, KCNQ1 act, KCNQ1 block, KCNK9 inh)
